AHR activator: activators of human aryl hydrocarbon receptor; P35869; AHR-responsive luciferase reporter cells, luminescence; activation, % at 5 µM; actives 2.5% (n = 320,000); in the data active = activation above about 47%
Tb MetRS inh: Trypanosoma brucei MetRS inhibition. purified T. brucei MetRS, ATP depletion, Kinase-Glo luminescence. inhibition, % at 11.9 µM. actives 0.4% (n = 360,000);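 active = inhibition above a per-plate cutoff of the control wells' mean inhibition plus 3 SD, cut at about 5.5% in these data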
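Test system – parasite MetRS enzyme · Reagent – substrates ATP, L-methionine and bulk Escherichia coli tRNA · Doses – 11.9 µM compound single dose, 0.9% DMSO · Times – 15 min enzyme-compound preincubation, 2 h reaction, 10 min detection, 25 °C · Signal – Kinase-Glo luminescence, ATP depletion format · Controls – DMSO-only wells as low control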
m5-HT2A agonist: mouse HTR2A agonism via beta-arrestin recruitment; P35363; CHO-K1 mHTR2A beta-arrestin complementation, luminescence; percent of 30 µM serotonin response; activation, % at 7.6 µM; actives 0.66% (n = 360,000); AID 624169;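 active = activation above a run cutoff, the mean activation of all tested compounds plus 3 SD, cut at about 14% in these data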
bovine MsrA act: activators of bovine methionine sulfoxide reductase A. purified bovine MsrA, absorbance read-out. activation, % at 10.6 µM. actives 0.3% (n = 360,000). AID 602163; in the data active = activation above about 7.5%
AI-2 QS mod: modulates the Vibrio harveyi AI-2 quorum sensing system; Vibrio harveyi JMH597 AI-2 luminescence/OD600 ratio, 9 h; active compounds read low; strain lacks LuxN and CqsS sensors; 0 = neutral-control median; activity change, % at 7.5 µM; actives 0.4% (n = 300,000); AID 2094; in the data active = activity change below about -75%, passing the limit was not always enough;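 note: luminescence divided by OD600 gain over 9 h not by final OD600 alone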
MsrA inh: bovine MsrA inhibition. AID 651718. inhibition, % at 15.5 µM. purified bovine MsrA, absorbance read-out. actives 0.75% (n = 360,000); in the data active = inhibition above about 4.5%
MsrA act confirm: bovine methionine sulfoxide reductase A activation confirmed | actives 12% (n = 1,000) | activation, % at 10.6 µM | shares compounds with bovine MsrA act | purified bovine MsrA, absorbance read-out; in the data active = activation above about 4%;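 note: enzyme coupled to thioredoxin and thioredoxin reductase with NADPH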
Numbers stand for hits; i = inactive; nt = no result shown. The list is not random: actives were taken first. Their share in the collection is about 4.4%.

SMILES	AHR activator	Tb MetRS inh	m5-HT2A agonist	bovine MsrA act	AI-2 QS mod	MsrA inh	MsrA act confirm
CC(=O)c1ccc(Nc2nc3ccc(C)cc3n3cnnc23)cc1	i	i	i	8.2	i	i	i
Cc1ccc2[nH]c3c(c2c1)CN(C(=O)CN1CCN(c2ccccn2)CC1)CC3	i	i	i	10	i	i	4.0
COc1cc(OC)cc(C(=O)N=c2sc3ccccc3n2C)c1	i	i	i	i	i	i	nt
O=[N+]([O-])c1ccc2c(c1)CO[C@]21O[C@H](CCO)C[C@H](O)[C@H]1O	nt	nt	nt	nt	nt	i	nt
CCOc1ccc(N(C)S(=O)(=O)c2cc(-c3cc(C)no3)ccc2OC)cc1	i	i	i	i	i	i	nt
COc1ccc(S(=O)(=O)Nc2cc(C)c(O)c(S(=O)(=O)c3ccccc3)c2)cc1	i	i	i	9.3	i	i	i
COc1ccc(/C=N\NC(=O)c2ccc([N+](=O)[O-])c(C)c2)cc1COc1ccccc1C(N)=O	i	i	i	i	i	i	nt
CCNS(=O)(=O)c1ccc(Br)c(C(=O)OC(C)C(=O)NCC2CCCCC2)c1 (stereo not drawn)	i	i	i	i	nt	i	nt
O=C(c1ccccc1)c1cccc(NC(=O)c2ccco2)c1	i	i	i	i	i	i	nt
CC1CS(=O)(=O)CCN1N=Cc1ccc([N+](=O)[O-])o1 (stereo not drawn)	i	i	i	10	nt	i	i
O=C(Nc1cc(Cl)ccc1N1CCOCC1)c1ccncc1	i	i	i	i	nt	i	nt
Brc1ccc(-c2nc3ccccc3s2)s1	i	i	i	i	i	i	nt
COC(=O)N1C[C@H](OCc2ccc3c(c2)OCO3)[C@H]2C[C@@H]1c1ccccc1O2	nt	nt	nt	nt	nt	i	nt
COc1cc(NC(=O)c2cc(OC)c(OC)c(OC)c2)c(OC)cc1NC(=O)CN1CCCCC1	i	i	i	8.4	i	i	i
CCOc1ccc(N2C(=O)CC(Sc3nc(-c4cccs4)cc(C(F)(F)F)c3C#N)C2=O)cc1 (stereo not drawn)	i	i	i	10.3	i	i	i
COCCCn1cnn2c(=O)c3ccccc3nc2c1=O	nt	nt	nt	nt	nt	i	nt
Nc1cccc2nsnc12	i	i	i	i	i	i	nt
COc1ccc(-c2c(C)nn3c(N4CCN(Cc5ccccc5)CC4)cc(C)nc23)cc1OC	i	i	i	8.3	i	i	i
O=C(C[n+]1cc(-c2ccccc2)n2c1CCC2)c1cccs1	i	i	i	8.9	i	i	i
COc1ccc(N2CCN(C3CCN(S(=O)(=O)c4ccc(F)cc4)CC3)CC2)cc1	i	i	i	9.5	i	i	i
Cc1ccc(-c2noc(COc3ccccc3C)n2)cc1	i	i	i	8.1	i	i	i
Cc1ccc2c(c1)sc1nc(=O)n(-c3ccc(Cl)cc3)c(=O)n12	i	i	i	i	i	i	nt
COc1cccc(-c2nc(Oc3cccc(C)c3C)c3ccccc3n2)c1O	i	i	i	i	i	i	nt
CC[C@H](C)[C@@H](C(=O)NCCCCCCCCCCC(=O)N1CCNCC1)n1cc(CCCCN=C(N)N)nn1	i	i	i	9.3	nt	i	i
Cc1ccc(OCCC(=O)OCC(=O)Nc2ccc(F)cc2)cc1	i	i	i	i	i	i	nt
O=C1C=C(c2ccoc2)N2CCC[C@H]2C1	i	i	i	i	nt	i	nt
CC1CCc2cc(F)ccc2N1C(=O)CCC(=O)O (stereo not drawn)	i	i	i	9.8	i	i	i
CCOC(=O)CNC(=O)c1ccccc1Br	i	i	i	21	i	i	i
CCC(C)N(C(=O)CSc1nc(-c2cccs2)nc2ccccc12)C1CCS(=O)(=O)C1 (stereo not drawn)	nt	i	i	i	nt	i	nt
